Source: article PMC5045767 (Bioorganic & medicinal chemistry, 2016)
pIC50: −log10 of the molar value. ≈ marks a conversion by molar mass, not a printed value. Entries after “also recorded” stand apart in the source; their conditions may differ. Read-outs that look alike come from different tables or passages of the source.

How the values were obtained:
MRSA S22 (strain W) = assay: time-kill assay; type: cell-based, S. aureus; settings: 4× MIC, over 24 h
[1] = system: S. epidermidis ATCC 35984 (strain AC); assay: ROS production, DCFH-DA staining; type: cell-based; settings: 1× and 4× MIC, 1 h at 37 °C
Method in brief: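 Untreated cells served as negative control and 1 mM H2O2 as positive control. Cells were then stained with DCFH-DA (40 μg/mL) and examined by fluorescence microscopy.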

[2] = system: S. epidermidis ATCC 35984 (strain AC); assay: membrane disruption, propidium iodide staining; type: cell-based; settings: 1× and 4× MIC
Method in brief: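 Membrane integrity was assessed by propidium iodide uptake, with red-stained cells scored as membrane-compromised. […] Controls: untreated and aminoglycoside-treated cells (negative), and a tobramycin derivative carrying a C14 linear alkyl thioether at the 6″-position (positive).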

E. faecium BM4105-RF = assay: MIC, broth double dilution; type: cell-based; settings: Enterococcus faecium, BM4105RF, strain AF = E. faecium BM4105-RF
HEK-293 = assay: mammalian cytotoxicity; type: cell-based; settings: for difference between cytotoxic concentration and MIC values: HEK-293 vs MRSA strains, depending on the strain; for cytotoxicity (significant = >20% cell death): up until 10 μg/mL, HEK-293
S. aureus strains = assay: MIC over the panel of S. aureus strains; type: cell-based
[3] = MIC broth double-dilution assay with the inoculum size of the time-kill assays; type: cell-based; settings: inoculum 1×10^6 CFU/mL
[4] = system: murine red blood cells (mRBCs); assay: hemolytic assay; type: cell-based, mouse; settings: compared to ebselen / among ebsulfur analogues tested
[5] = solubility in liquid Mueller-Hinton medium; type: physicochemical
[6] = system: S. aureus ATCC 6538 (strain A); assay: reduction of established biofilm; type: cell-based; settings: 1× to […] MIC tested, concentration not given
NorA, efflux pump = settings: NorA inhibitor; cited from earlier work
S. aureus ATCC 25923 = assay: MIC, broth double dilution; type: cell-based; settings: Staphylococcus aureus, ATCC25923, strain B = S. aureus ATCC 25923
MRSA NRS77 = assay: MIC, broth double dilution; type: cell-based, S. aureus; settings: Staphylococcus aureus, MRSA|NRS77, strain T = MRSA NRS77
[7] = system: S. aureus ATCC 6538 (strain A); settings: 2 μg/mL; cited from earlier work

| Compound | ROS production (DCFH-DA) [1] | membrane disruption (PI uptake) [2] | MIC (E. faecium BM4105-RF) | cytotoxicity (significant = >20% cell death) (HEK-293) | MIC values with time-kill inoculum size compared with standard MIC [3] | also measured |
| --- | --- | --- | --- | --- | --- | --- |
| O=c1c2ccccc2sn1-c1ccccc1 [2a, 2-phenyl-1,2-benzisothiazol-3(2H)-one] | led to production of ROS | no sign of membrane disruption | 2 to 7.8 µg/mL (≈ 8.8 to 34.3 µM) | – | – | reduction of bacterial load (MRSA S22 (strain W)): 1.5 orders of magnitude |
| CC(C)c1ccc(-n2sc3ccccc3c2=O)cc1 [2e] | – | – | – | did not display any significant cytotoxicity | – | difference between cytotoxic concentration and MIC values (HEK-293): up to 40 fold; improvement in MIC values when compared to the parent compound 2a (S. aureus strains): up to 16 fold |
| O=c1c2ccccc2sn1-c1cccc(Br)c1 [2g] | – | – | – | – | remained identical | – |
| CC(C)c1cccc(-n2sc3ccccc3c2=O)c1 [2h] | – | – | 2 to 7.8 µg/mL (≈ 7.42 to 29 µM) | did not display any significant cytotoxicity | remained identical | difference between cytotoxic concentration and MIC values (HEK-293): up to 40 fold; improvement in MIC values when compared to the parent compound 2a (S. aureus strains): up to 16 fold; hemolytic activity, comparison [4]: less hemolytic when compared to ebselen; also recorded: least hemolytic |
| COc1cc(OC)cc(-n2sc3ccccc3c2=O)c1 [2k] | – | – | 2 to 7.8 µg/mL (≈ 6.96 to 27.1 µM) | – | – | – |
| O=c1c2ccccc2sn1-c1cccc2ccccc12 [2l] | – | – | – | did not display any significant cytotoxicity | – | – |
| O=c1c2ccccc2sn1-c1ccccn1 [2m] | – | – | – | – | – | solubility [5]: soluble enough for biological testing |
| CCCCCCn1sc2ccccc2c1=O [3b] | led to production of ROS | no sign of membrane disruption | – | – | – | reduction of bacterial load (MRSA S22 (strain W)): 1.5 orders of magnitude |
| CCCCCCCCn1sc2ccccc2c1=O [3c] | led to production of ROS | no sign of membrane disruption | – | – | – | reduction of bacterial load (MRSA S22 (strain W)): 1.5 orders of magnitude; hemolytic activity, comparison [4]: less hemolytic when compared to ebselen; biofilm reduction [6]: low to no biofilm reduction |
| O=[N+]([O-])c1ccc2[nH]c(-c3ccccc3)cc2c1 [5-nitro-2-phenyl-(1H)-indole] | – | – | – | – | – | pIC50 (NorA, efflux pump): > 5.30 |
| NCC[C@H](O)C(=O)N[C@@H]1C[C@H](N)[C@@H](O[C@H]2O[C@H](CN)[C@@H](O)[C@H](O)[C@H]2O)[C@H](O)[C@H]1O[C@H]1O[C@H](CO)[C@@H](O)[C@H](N)[C@H]1O [AMK, amikacin, reference compound] | – | – | ≥ 125 µg/mL | – | remained identical | MIC (S. aureus ATCC 25923): ≤ 0.5 µg/mL; MIC (MRSA NRS77): ≤ 0.5 µg/mL |
| O=c1c2ccccc2[se]n1-c1ccccc1 [Ebselen, 2-phenyl-1,2-benzisoselenazol-3(2H)-one, reference compound] | led to production of ROS | no sign of membrane disruption | – | very similar | remained identical | biofilm reduction [7]: approximately 60% |
